{"data": "Measurements pooled from the literature", "target": "Serine/threonine-protein kinase STK11 (STK11, Homo sapiens, UniProt Q15831)", "Sequence (Q15831 1-433, as in one of the studies)": "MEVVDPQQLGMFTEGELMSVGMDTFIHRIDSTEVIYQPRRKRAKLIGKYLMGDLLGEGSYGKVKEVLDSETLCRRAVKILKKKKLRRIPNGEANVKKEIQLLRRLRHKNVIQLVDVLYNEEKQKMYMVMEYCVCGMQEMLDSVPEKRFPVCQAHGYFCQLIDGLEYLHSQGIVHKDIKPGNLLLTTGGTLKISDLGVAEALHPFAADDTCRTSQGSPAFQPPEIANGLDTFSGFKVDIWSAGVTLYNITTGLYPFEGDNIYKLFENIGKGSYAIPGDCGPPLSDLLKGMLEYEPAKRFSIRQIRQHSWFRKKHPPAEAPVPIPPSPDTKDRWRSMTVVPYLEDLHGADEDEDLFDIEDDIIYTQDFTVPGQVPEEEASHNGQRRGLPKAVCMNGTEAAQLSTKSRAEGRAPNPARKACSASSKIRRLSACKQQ"}
{"SMILES": "Cc1sc(C(=O)NC2COC2)cc1-n1cc(NC(=O)Nc2c(F)cccc2Cl)cn1", "effect on": "enzyme activity", "mode": "inhibitor", "tested at": "10 µM", "endpoint": "remaining activity", "value": "97.6%"}
{"SMILES": "O=C1NC(=O)c2cc(Nc3ccc(F)cc3)c(Nc3ccc(F)cc3)cc21", "effect on": "cell-free assay", "tested at": "0.5 µM", "endpoint": "remaining signal", "value": "98.2%"}
{"SMILES": "Cc1c[nH]c2nccc(Oc3c(F)cc(Nc4cc(Cl)nc(N)n4)cc3F)c12", "effect on": "cell-free assay", "method": "competition with immobilised ligand", "tested at": "0.1 µM", "endpoint": "remaining binding", "value": "100%"}
{"SMILES": "FC(F)c1nc2ccccc2n1-c1nc(N2CCOCC2)nc(N2CCOCC2)n1", "effect on": "enzyme activity", "mode": "inhibitor", "tested at": "10 µM", "endpoint": "remaining activity", "value": "103%"}
{"SMILES": "Cc1cnc(NC2CCOCC2)nc1-n1cnc(C(=O)NC(CN)c2cc(F)cc(Cl)c2)c1 (stereo not shown)", "effect on": "enzyme activity", "mode": "inhibitor", "method": "radiometric", "tested at": "1 µM", "endpoint": "remaining activity", "value": "104%"}
{"SMILES": "N#CC1(c2ccccn2)CCN(Cc2cc(C(=O)N3CCCC3)c(=O)n3ccccc23)CC1", "effect on": "cell-free assay", "method": "competition with immobilised ligand", "tested at": "1 µM", "endpoint": "remaining binding", "value": "77%"}
{"SMILES": "Cc1cc(NC(=O)c2cccc3cc(-c4cccc5[nH]nc(N)c45)ccc23)ccc1F", "effect on": "enzyme activity", "mode": "inhibitor", "tested at": "0.1 µM", "endpoint": "activity vs control", "value": "97%"}
{"SMILES": "Cc1ccc(NC(=O)c2ccc(C)c(C(F)(F)F)c2)cc1C#Cc1nn(C2CCC(O)CC2)c2ncnc(N)c12 (stereo not shown)", "effect on": "cell-free assay", "tested at": "10 µM", "endpoint": "remaining signal", "value": "94%"}
{"SMILES": "Cc1ccc(C(=O)Nc2ccc(CN3CCN(C)CC3)c(C(F)(F)F)c2)cc1C#Cc1cnc2cccnn12", "effect on": "enzyme activity", "mode": "inhibitor", "tested at": "23.5 nM", "endpoint": "remaining activity", "value": "96%"}
{"SMILES": "FC(F)(F)Oc1cccc(-c2cnc3ccc(-c4ccncc4)nn23)c1", "effect on": "enzyme activity", "mode": "inhibitor", "method": "radiometric", "tested at": "1 µM", "endpoint": "activity vs control", "value": "89%"}
{"SMILES": "CNC(=O)c1cc(Oc2ccc(NC(=O)Nc3ccc(Cl)c(C(F)(F)F)c3)cc2)ccn1", "effect on": "cell-free assay", "tested at": "0.5 µM", "endpoint": "remaining signal", "value": "104%"}
{"SMILES": "Oc1cccc(-c2nc(N3CCOCC3)c3oc4ncccc4c3n2)c1", "effect on": "enzyme activity", "mode": "inhibitor", "tested at": "10 µM", "endpoint": "remaining activity", "value": "62%"}
{"SMILES": "O=C(Nc1cnn(-c2csc(C(=O)NC3COC3)c2)c1)Nc1ccccc1Cl", "effect on": "enzyme activity", "mode": "inhibitor", "tested at": "5 µM", "endpoint": "remaining activity", "value": "118%"}
{"SMILES": "Cc1cc(-n2nc(Cc3cc(F)cc(C(F)(F)F)c3)nc2C)ccc1C(N)=O", "effect on": "cell-free assay", "method": "competition with immobilised ligand", "tested at": "1 µM", "endpoint": "remaining binding", "value": "100%"}
{"SMILES": "Cc1ccc(Nc2nccc(N(C)c3ccc4c(C)n(C)nc4c3)n2)cc1S(N)(=O)=O", "effect on": "enzyme activity", "mode": "inhibitor", "tested at": "0.3 µM", "endpoint": "inhibition", "value": "-6%"}
{"SMILES": "CCS(=O)(=O)c1cc2cc(C[C@](O)(CC(C)(C)c3ccc(F)cc3C(N)=O)C(F)(F)F)[nH]c2cn1", "effect on": "cell-free assay", "method": "competition with immobilised ligand", "tested at": "1 µM", "endpoint": "remaining binding", "value": "100%"}
{"SMILES": "Nc1ncnc2occ(-c3ccc(NC(=O)Nc4cc(C(F)(F)F)ccc4F)cc3)c12", "effect on": "cell-free assay", "mode": "inhibitor", "tested at": "20 µM", "endpoint": "remaining signal", "value": "99%"}
{"SMILES": "CCC(=O)N[C@H]1CC[C@@H](C(=O)N(C)c2ccc(-c3nc4ccccc4o3)cc2)C1", "effect on": "cell-free assay", "method": "competition with immobilised ligand", "tested at": "1 µM", "endpoint": "remaining binding", "value": "100%"}
{"SMILES": "CCCOc1ccc(OC)c(F)c1C(=O)c1ccc(C(=O)N[C@@H]2CNC[C@H]2NC(=O)c2ccc3[nH]ncc3c2)cc1", "effect on": "enzyme activity", "mode": "inhibitor", "tested at": "10 µM", "endpoint": "remaining activity", "value": "92%"}
{"SMILES": "FC(F)(F)c1ccc2c(c1)nc(-c1cccnc1)n2C1CC1", "effect on": "cell-free assay", "method": "competition with immobilised ligand", "tested at": "1 µM", "endpoint": "remaining binding", "value": "100%"}
{"SMILES": "CCN(CC)CCNC(=O)c1c(C)[nH]c(/C=C2\\C(=O)Nc3ccc(F)cc32)c1C", "effect on": "enzyme activity", "mode": "inhibitor", "tested at": "0.3 µM", "endpoint": "inhibition", "value": "-11%"}
{"SMILES": "CNC(=O)c1ccc(Nc2ncc(C(F)(F)F)c(NCc3nccnc3N(C)S(C)(=O)=O)n2)cc1", "effect on": "cell-free assay", "method": "competition with immobilised ligand", "tested at": "0.1 µM", "endpoint": "remaining binding", "value": "100%"}
{"SMILES": "CN(c1nccc(-c2cnn3ncccc23)n1)C1CC1", "effect on": "cell-free assay", "tested at": "1 µM", "endpoint": "remaining signal", "value": "100%"}
{"SMILES": "CNCc1ccccc1-c1csc([C@H](C)Nc2nc(C)nc3cc(OC)c(OC)cc23)c1", "effect on": "cell-free assay", "method": "competition with immobilised ligand", "tested at": "1 µM", "endpoint": "remaining binding", "value": "100%"}
{"SMILES": "COc1cc(Nc2cnc(C#N)c(O[C@H](C)CN(C)C)n2)ncc1-c1cnn(C)c1", "effect on": "enzyme activity", "mode": "inhibitor", "method": "radiometric", "tested at": "1 µM", "endpoint": "remaining activity", "value": "96%"}
